Assay results gathered from unrelated publications.
Protocols differ between the studies behind these lines. In brackets after ≈: the same amount, converted by molar mass.

Compound | target or system | assay | system | conditions | measurement | value
Nc1ccc(S(=O)(=O)Nc2ncccn2)cc1 | Klebsiella pneumoniae | microbial growth, well diffusion | – | 20 µg/mL | inhibition zone | 2 mm
CN[C@H](CC(C)C)C(=O)N[C@H]1C(=O)N[C@@H](CC(N)=O)C(=O)N[C@H]2C(=O)N[C@H]3C(=O)N[C@H](C(=O)N[C@H](C(=O)O)c4cc(O)cc(O)c4-c4cc3ccc4O)[C@H](O)c3ccc(c(Cl)c3)Oc3cc2cc(c3O[C@@H]2O[C@H](CO)[C@@H](O)[C@H](O)[C@H]2O[C@H]2C[C@](C)(N)[C@H](O)[C@H](C)O2)Oc2ccc(cc2Cl)[C@H]1O | Streptococcus pneumoniae | microbial growth | PRSP | clinical isolate | MIC90 | 1 µg/mL (≈ 0.69 µM)
O=c1c2cc(Cl)ccc2nc(-c2ccccc2)n1N=Cc1ccc(Cl)c(Cl)c1 | LLC-PK1 | cell growth or viability, MTT | – | 72 h | IC50 | 337 µM
CC1(C)S[C@@H]2[C@H](NC(=O)[C@H](N)c3ccccc3)C(=O)N2[C@H]1C(=O)O | Streptococcus pneumoniae | microbial growth, agar dilution | ATCC49619 | – | MIC | 0.5 µg/mL (≈ 1.43 µM)
CC(C)(O/N=C(\C(=O)N[C@@H]1C(=O)N2C(C(=O)[O-])=C(C[n+]3ccccc3)CS[C@H]12)c1csc(N)n1)C(=O)O | Klebsiella pneumoniae | microbial growth, broth dilution | ATCC43816 | – | MIC | < 0.5 µg/mL
CC1(C)C[C@H]2[C@H]1CC[C@]1(C)CCC[C@@]2(n2cc(CN3CCOCC3)nn2)C1 | HT-29 | cell growth or viability, CCK-8 | – | 10 µM | inhibition | < 50%
Cc1nc(Nc2ncc(C(=O)Nc3c(C)cccc3Cl)s2)cc(N2CC[C@H](O)C2)n1 | U2932 | cell growth or viability, ATP luminescence | – | 10 µM, 72 h | inhibition | 58%
CC1(C)C[C@H]2[C@H]1CC[C@]1(C)CCC[C@@]2(n2cc(C(=O)NC3CCNCC3)nn2)C1 | HT-29 | cell growth or viability, CCK-8 | – | 50 µM | inhibition | 74.4%
CC(=O)NC[C@H]1CN(c2ccc(N3CCOCC3)c(F)c2)C(=O)O1 | Streptococcus pneumoniae | microbial growth | PRSP | clinical isolate | MIC90 | 2 µg/mL (≈ 5.93 µM)
CC1(C)C[C@H]2[C@H]1CC[C@]1(C)CCC[C@@]2(NS(C)(=O)=O)C1 | HT-29 | cell growth or viability, CCK-8 | – | 10 µM | inhibition | < 50%
CCCS(=O)(=O)Oc1ccc(C=NNC(=O)CSc2nc3ccc(Cl)cc3c(=O)n2-c2ccccc2)cc1OC | Klebsiella pneumoniae | microbial growth, well diffusion | – | 20 µg/mL | inhibition zone | 2 mm
CC1(C)C[C@H]2[C@H]1CC[C@]1(C)CCC[C@@]2(n2cc(-c3ccc(F)cc3)nn2)C1 | HT-29 | cell growth or viability, CCK-8 | – | 10 µM | inhibition | < 50%
COc1ccc(C=NNC(=O)CSc2nc3ccc(Cl)cc3c(=O)n2-c2ccccc2)cc1OS(C)(=O)=O | Klebsiella pneumoniae | microbial growth, well diffusion | – | 20 µg/mL | inhibition zone | 3 mm
CC1(C)C[C@H]2[C@H]1CC[C@]1(C)CCC[C@@]2(n2cc(CNC(N)=O)nn2)C1 | HT-29 | cell growth or viability, CCK-8 | – | 10 µM | inhibition | < 50%
CCS(=O)(=O)Oc1ccc(C=NNC(=O)CSc2nc3ccc(Cl)cc3c(=O)n2-c2ccccc2)cc1 | Klebsiella pneumoniae | microbial growth, well diffusion | – | 20 µg/mL | inhibition zone | 2 mm
C=C[C@]1(C)C[C@@H](OC(=O)CS[C@@H]2C[C@H]3CC[C@@H](C2)N3C)[C@]2(C)[C@H](C)CC[C@]3(CCC(=O)[C@H]32)[C@@H](C)[C@@H]1O | Streptococcus pneumoniae | microbial growth, agar dilution | ATCC49619 | – | MIC | 0.0312 µg/mL (≈ 0.0604 µM)
CC1(C)C[C@H]2[C@H]1CC[C@]1(C)CCC[C@@]2(NS(=O)(=O)C(C)(C)C)C1 | HT-29 | cell growth or viability, CCK-8 | – | 10 µM | inhibition | < 50%
COc1c(N2C[C@@H]3CCCN[C@@H]3C2)c(F)cc2c(=O)c(C(=O)O)cn(C3CC3)c12 | Streptococcus pneumoniae | microbial growth, agar dilution | ATCC49619 | – | MIC | 0.125 µg/mL (≈ 0.311 µM)
CC1(C)C[C@H]2[C@H]1CC[C@]1(C)CCC[C@@]2(NS(=O)(=O)c2ccc(OC(F)(F)F)cc2)C1 | HT-29 | cell growth or viability, CCK-8 | – | 50 µM | inhibition | 75.9%
COc1ccc(C=NNC(=O)CSc2nc3c(C)cccc3c(=O)n2-c2ccccc2)cc1OS(C)(=O)=O | Klebsiella pneumoniae | microbial growth, well diffusion | – | 20 µg/mL | inhibition zone | 2 mm
O=c1c2cc(Cl)ccc2nc(-c2ccccc2)n1N=Cc1cccc(O)c1 | LLC-PK1 | cell growth or viability, MTT | – | 72 h | IC50 | 321 µM
CCS(=O)(=O)Oc1cc(C=NNC(=O)CSc2nc3c(C)cccc3c(=O)n2-c2ccccc2)ccc1OC | Klebsiella pneumoniae | microbial growth, well diffusion | – | 20 µg/mL | inhibition zone | 3 mm
CN(C)c1ccc(C=Nn2c(-c3ccccc3)nc3ccc(Cl)cc3c2=O)cc1 | LLC-PK1 | cell growth or viability, MTT | – | 72 h | IC50 | 62.8 µM
CS(=O)(=O)Oc1ccc(C=NNC(=O)CSc2nc3ccc(Cl)cc3c(=O)n2-c2ccccc2)cc1 | Klebsiella pneumoniae | microbial growth, well diffusion | – | 20 µg/mL | inhibition zone | 2 mm
CC[C@H]1OC(=O)[C@H](C)[C@@H](O[C@H]2C[C@@](C)(OC)[C@@H](O)[C@H](C)O2)[C@H](C)[C@@H](O[C@@H]2O[C@H](C)C[C@H](N(C)C)[C@H]2O)[C@](C)(O)C[C@@H](C)/C(=N\OCOCCOC)[C@H](C)[C@@H](O)[C@]1(C)O | Streptococcus pneumoniae | microbial growth | – | clinical isolate | MIC90 | 4 µg/mL (≈ 4.78 µM)
CCS(=O)(=O)Oc1ccc(C=NNC(=O)CSc2nc3c(C)cccc3c(=O)n2-c2ccccc2)cc1 | Klebsiella pneumoniae | microbial growth, well diffusion | – | 20 µg/mL | inhibition zone | 2 mm
COc1ccc(-c2cn([C@@]34CCC[C@@](C)(CC[C@@H]5[C@@H]3CC5(C)C)C4)nn2)cc1 | HT-29 | cell growth or viability, CCK-8 | – | 50 µM | inhibition | 44.8%
